TNAP inh no acc: inhibitors of human TNAP without phosphate acceptor; purified TNAP, CDP-star luminescence, 30 min; 0.26% of 200,000 active; inhibition, % at 20 µM; P05186;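 active = tissue-nonspecific alkaline phosphatase inhibition above about 50% at 20 µM in the single-dose screen, limit read from the data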;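 note: 0% = DMSO negative control and 100% = EDTA positive control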
TNAP act hi DEA: activators of human TNAP at high phosphate acceptor concentration. 200,000 tested, under 10 active. activation factor at 20 µM. P05186. purified TNAP, CDP-star luminescence, 1 M DEA, 30 min; stronger effect = higher value; 0 = EDTA background, 1 = DMSO-only activity;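 active = activation factor at least 2 at 20 µM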
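Dosing: 20 µM single point. System: human TNAP. Amount: TNAP 1/800 final. Incubation: 30 min, room temperature. Read-out: TNAP activation factor scaled between EDTA and DMSO control wells. Signal: luminescence from CDP-star hydrolysis. Medium: 1 M DEA, pH 9.8, Mg2+, Zn2+. Control set: EDTA negative control, DMSO positive control.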
ABCB6 inh MLPCN: human ABCB6 transporter inhibition; Q9NP58; K562-ABCB6 porphyrin accumulation, flow cytometry, 1 h; stronger effect = lower value; fluorescence ratio to DMSO, % at 10 µM; 0.19% of 360,000 active; AID 602162;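 active = fluorescence ratio to DMSO below 75%, the collection mean minus 3 SD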;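 note: signal is porphyrin accumulated inside mitochondria; 100% equals median channel fluorescence of DMSO control wells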
CHT block: inhibits the human high affinity choline transporter | B-score at 10 µM | AID 488975 | 0.86% of 310,000 active | CHT-expressing cells, membrane potential dye, choline response; stronger effect = lower value | Q9GZV3;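 active = B-score over 3 SD under the library average, and starting fluorescence ratio not unusually high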;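 note: choline stimulus applied at its EC90 after an EC20 pre-addition; B-score computed on integrated fluorescence ratio after choline addition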
CHT PAM: human CHT allosteric activation; Q9GZV3; CHT-expressing cells, membrane potential dye, choline EC20; stronger effect = higher value; LV-AA mutant CHT in HEK293 cells; B-score at 10 µM; 0.49% of 310,000 active; AID 488977;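 active = initial fluorescence not abnormally high and integrated response B-score, plate-corrected, over 3 SD above library mean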
TNAP inh hiacc: inhibitors of human TNAP at high phosphate acceptor concentration. P05186. purified TNAP, CDP-star luminescence, 1 M DEA. inhibition, % at 20 µM. 0.03% of 200,000 active. AID 1135;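 active = over 50% inhibition of tissue-nonspecific alkaline phosphatase at 20 µM in the single-dose screen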;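 note: plate controls were DMSO wells for no effect and EDTA-quenched wells as full inhibition for full effect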
CHT activ conf: human CHT activation, confirmatory screen | activation, % at 10 µM | shares compounds with CHT PAM | 91% of 2,500 active | CHT-expressing cells, membrane potential dye fluorescence (FDSS); % of choline EC20–EC90 response window; HEK293 expressing CHT LV-AA mutant; choline added at its EC20;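 active = primary screen active, with duplicate mean activation above negative control mean plus 3 SD, cut at about 11% in these data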
HEK293 MP dye: counter-screen for CHT activators: effect in parental HEK293 cells; shares compounds with CHT PAM; AID 623908; membrane potential dye fluorescence (FDSS); measured after EC20 choline addition; ratio readout change at 10 µM, hits read low; 62% of 2,500 active;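 active = duplicate-averaged ratio beyond 3 SD from buffer wells, up or down, though filed actives are nearly all decreases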
* marks the source's active call; other numbers are inactive results; i = inactive; / = not tested or not shown. An excerpt weighted towards active compounds, which were near 1.4% of everything screened.

SMILES | TNAP inh no acc | TNAP act hi DEA | ABCB6 inh MLPCN | CHT block | CHT PAM | TNAP inh hiacc | CHT activ conf | HEK293 MP dye
CCOC(=O)c1cnc(SCc2ccc(Cl)c(Cl)c2)nc1N1CC1 | / | / | 106 | / | / | / | / | /
Cc1ccccc1NP(=O)(Oc1ccccc1F)Oc1ccccc1F | -12 | 1 | 99 | i | 6.3* | -4 | 9.9* | i
COc1ccc(-n2c(-c3ccccc3F)nc3ccccc3c2=O)cc1 | / | / | 99 | / | / | / | / | /
COc1ccc(-c2cc(-c3ccccc3)[n+](C)c(-c3ccccc3)c2)cc1 | -7 | 1.1 | 90 | i | i | -6 | 35* | i
COC1CC2C=C(C)C=CC=CC(=O)NC(c3ccccc3)CC=CCCC(O)CC(=O)C2=C1O (configuration not stated) | / | / | 82 | / | / | / | / | /
O=C(CNC(=O)c1cccc(Cl)c1)Nc1ccc(Br)cc1C(=O)c1ccccc1 | -3 | 1 | 95 | i | 7.7* | -2 | 20* | i
COc1cc2cc(C(=O)N3CC(COS(C)(=O)=O)c4ccc(O)cc43)[nH]c2c(OC)c1OC (configuration not stated) | / | / | 93 | / | / | / | / | /
O=C(N/N=C/c1c(O)n(CCC2=CCCCC2)c(=S)[nH]c1=O)c1ccccc1 | -40 | 1 | 94 | i | i | 0 | / | /
O=C(O)c1ccc(-[n+]2c(-c3ccccc3)cc(-c3ccccc3)cc2-c2ccccc2)cc1 | / | / | 97 | i | i | / | / | /
COc1ccc(-n2nnnc2C(CCc2ccccc2)N2CCC3(CC2)C(=O)NCN3c2ccccc2)cc1 (configuration not stated) | / | / | 94 | / | / | / | / | /
CN1CCN(C(=O)COc2ccc(Oc3ccccc3)cc2)CC1 | -3 | 1 | 95 | i | i | 0 | / | /
Cc1ccc(-c2cc(-c3ccccc3)cc(-c3ccccc3)[n+]2-c2ccc(C(=O)O)cc2)cc1 | / | / | 95 | i | i | / | / | /
O=[N+]([O-])c1ccc(N2CCCC2)c2ncccc12 | 11 | 0.8 | 94 | i | i | 21 | / | /
O=C1NC(=O)N(c2ccccc2)C(=O)/C1=C/C=C/c1ccco1 | / | / | 100 | i | i | / | / | /
CC1CCN(C(CC(=O)c2ccccc2)C(=O)c2ccccc2)CC1 (configuration not stated) | / | / | 100 | / | / | / | / | /
Cc1ccc(-c2nc(N(C)C3CCN(C)CC3)c3ccccc3n2)cc1 | -10 | 1.1 | 90 | i | i | -7 | 37* | -68*
COc1ccc(Cc2nccc3cc(OC)c(OC)cc23)cc1OC | -4 | 1 | i | i | 8.6* | 2 | 59* | -66*
CN(Cc1cccc(-c2ccncc2)c1)C(=O)Oc1ccccc1Cc1ccccc1 | / | / | 92 | / | / | / | / | /
COc1c2c(cc3c1OCO3)CC[N+](C)=C2 | -7 | 1 | 100 | i | 9.2* | -4 | 58* | -60*
CCCOC(=O)c1ccc(-[n+]2c(-c3ccccc3)cc(-c3ccccc3)cc2-c2ccccc2)cc1 | / | / | 85 | i | 9.3* | / | 18* | i
C[n+]1c(-c2ccccc2)cc(CCCCc2cc(-c3ccccc3)[n+](C)c(-c3ccccc3)c2)cc1-c1ccccc1 | 8 | 1 | 102 | i | 6.8* | 4 | 50* | -64*
CCN(C=C1CC2C3CC=C4CC(O)CCC4(C)C3CCC2(C)C1=O)CC (configuration not stated) | / | / | 97 | / | / | / | / | /
C[C@@H]1CN([C@H](C)CO)C(=O)c2c(c3ccccc3n2C)-c2ccccc2CO[C@H]1CN(C)Cc1ccc2c(c1)OCCN2C | / | / | 97 | / | / | / | / | /
COc1ccc(OCC(=O)N2CCN(Cc3nc4cc([N+](=O)[O-])ccc4n3C)CC2)cc1 | -3 | 1 | 91 | i | i | -1 | / | /
O=C1NCN(c2ccccc2)C12CCN(C(c1ccnc3ccccc13)c1nnnn1-c1ccc3c(c1)OCCO3)CC2 (configuration not stated) | / | / | 96 | / | / | / | / | /
SMILES | TNAP inh no acc | TNAP act hi DEA | ABCB6 inh MLPCN | CHT block | CHT PAM | TNAP inh hiacc | CHT activ conf | HEK293 MP dye
Nc1ccccc1-[n+]1c(-c2ccccc2)cc(-c2ccccc2)cc1-c1ccccc1 | / | / | 99 | i | i | / | / | /
COc1ccc2[nH]c3c(c2c1)CCN=C3C | / | / | 119 | i | 7.1* | / | 47* | -45*
COc1ccc(-n2c(SCCN(C)C)nc3ccccc3c2=O)cc1 | / | / | 101 | i | i | / | 37* | -42*
Cc1ccc([C@@H]2C[C@H]3[C@@H](CN2S(=O)(=O)c2ccc(Cl)cc2)C(=O)C[C@@H](c2ccccc2F)N3S(=O)(=O)c2ccc(C)cc2)cc1 | / | / | 97 | / | / | / | / | /
O=C(c1ccco1)c1cn(Cc2ccc(Cl)cc2)c2ccccc12 | 1 | 1.1 | 102 | i | i | -5 | 18* | i
COC1/C=C/C=C(\C)Cc2cc(O)c(Cl)c(c2)N(C)C(=O)CC(OC(=O)C(C)C)C2(C)OC2C(C)C2CC1(O)NC(=O)O2 (configuration not stated) | / | / | 95 | / | / | / | / | /
CN1CCN(C(=O)O[C@H]2c3nccnc3C(=O)N2c2ccc(Cl)cn2)CC1 | / | / | 102 | i | 6.9* | / | 84* | -44*
COc1ccc(CC2=NCCc3cc(OC)c(OC)cc32)cc1OC | / | / | 97 | / | / | / | / | /
COc1ccc2c(c1OC)CN1CCc3cc4c(cc3[C@H]1C2)OCO4 | / | / | 108 | / | / | / | / | /
CC1CN(c2ccc([N+](=O)[O-])c3cccnc23)CC(C)N1 (configuration not stated) | 14 | 0.9 | 115 | i | i | 14 | 48* | -84*
O=c1[nH]c2ccccc2n1C1CCN(C(CCc2ccccc2)c2nnnn2C2CCCCC2)CC1 (configuration not stated) | / | / | 105 | / | / | / | / | /
Cc1ccc2c(C)c3ccc4ccccc4c3c[n+]2c1 | / | / | 93 | / | / | / | / | /
COC(=O)C1(F)C(=O)NC(=O)NC1O (configuration not stated) | / | / | 97 | / | / | / | / | /
